APJ antagonist: APJ receptor antagonism; P35414; CHO-K1 APJ beta-arrestin complementation, luminescence; inhibition, % at 20 µM; 330,000 compounds, 0.32% hits; AID 2521;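 active means inhibition above about 40% at 20 µM, limit read from the data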;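 further: cells challenged with 10 nM apelin-13 agonist together with compound; plate controls were apelin-13 plus DMSO wells for no effect and DMSO wells lacking apelin-13 for full effect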
CCR6 antag: blocks CCL20-driven beta-arrestin recruitment at human CCR6. CHO-K1 CCR6 PathHunter beta-arrestin, luminescence, CCL20-stimulated. inhibition, % at 20 µM. P51684. 340,000 compounds, 0.49% hits;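 active means compounds whose inhibition of the agonist-driven luminescence signal at 20 µM reaches about 50%, limit read from the data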;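 further: cells stimulated with CCL20 at 14 nM final; plate controls were DMSO with CCL20 for no effect and DMSO without agonist for full effect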
APJ agonist: APJ receptor agonism | 330,000 compounds, 0.11% hits | P35414 | CHO-K1 APJ PathHunter beta-arrestin, luminescence; 0% DMSO wells, 100% apelin | activation, % at 20 µM;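 active means activation more than six SD over the plate average, tested at 20 µM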;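 further: 0% = DMSO alone and 100% = apelin-13 at 10 nM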
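Material: CHO-K1 APJ beta-arrestin complementation cell line; Input: cell density 1000 per well; Incubation: compound stimulation 90 min at 25 °C, detection 60 min; Signal: luminescence from split beta-galactosidase complementation, Galacton Star/Emerald II substrate; Controls: DMSO-only wells as negative, 10 nM Apelin-13 as positive control.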
EBI2 antag: EBI2 (human) antagonism. P32249. EBI2 beta-arrestin recruitment, luminescence, 7a,25-OHC stimulated. inhibition, % at 5 µM. 360,000 compounds, 0.81% hits; in the data active means inhibition above about 38%;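 further: enzyme fragment complementation signal reports receptor beta-arrestin coupling in cells; 0% = agonist plus DMSO wells and 100% = wells without agonist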
Target sequence (P32249 whole entry, looked up, the tested form may be a part): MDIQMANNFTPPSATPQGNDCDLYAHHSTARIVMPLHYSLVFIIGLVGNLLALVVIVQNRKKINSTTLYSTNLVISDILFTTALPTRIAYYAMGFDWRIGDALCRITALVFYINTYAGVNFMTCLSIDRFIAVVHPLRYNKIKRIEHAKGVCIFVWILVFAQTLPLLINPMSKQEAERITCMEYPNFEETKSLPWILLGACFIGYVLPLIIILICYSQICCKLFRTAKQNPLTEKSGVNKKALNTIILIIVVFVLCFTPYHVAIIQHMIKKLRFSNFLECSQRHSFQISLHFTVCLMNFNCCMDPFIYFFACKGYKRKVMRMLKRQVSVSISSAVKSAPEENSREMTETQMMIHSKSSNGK
CXCR6 block: CXCR6 (human) receptor inhibition. inhibition, % at 20 µM. AID 602244. CHO-K1 PathHunter CXCR6 beta-arrestin, luminescence. 360,000 compounds, 0.36% hits. O00574; in the data active means inhibition above about 34%, passing the limit was not always enough;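 further: antagonist mode with CXCL16 agonist at 10 nM final; 0% = 10 nM CXCL16 with DMSO and 100% = unstimulated wells without agonist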
CXCR6 antag conf: CXCR6 antagonism confirmation, single concentration; 700 compounds, 65% hits; shares compounds with CXCR6 block; AID 602409; CHO-K1 CXCR6 PathHunter beta-arrestin, luminescence; inhibition, % at 20 µM;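 active means mean inhibition over four retests above 40%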;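 further: receptor stimulated with 10 nM CXCL16 agonist; beta-galactosidase fragment complementation upon beta-arrestin recruitment to receptor; plate controls were CXCL16 plus DMSO for no effect and DMSO without CXCL16 for full effect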
The depositor's hits bear a star; nt = no result shown. This is a sample that favours compounds with a hit; in the whole collection about 1.5% have one here.

SMILES	APJ antagonist	CCR6 antag	APJ agonist	EBI2 antag	CXCR6 block	CXCR6 antag conf
Nc1ccc2c(c1)Cc1cc([N+](=O)[O-])ccc1-2	14	17	-3	1	6	nt
Nc1c(C(=O)Nc2ccccc2)sc2nc3c(c(-c4ccco4)c12)CCC3	-19	6	22	20	10	nt
O=C(C#Cc1cccc([N+](=O)[O-])c1)c1ccccc1	31	nt	10	19	72*	71*
Cc1nc(C(F)(F)F)ccc1C(=O)N1CCC1(C)C(=O)NS(=O)(=O)c1ccc(C#N)cc1 (stereo not given)	nt	nt	nt	-8	-1	nt
CCOc1cc(/C=C2\N=C(SC)SC2=O)cc([N+](=O)[O-])c1OC(C)=O	23	32	-5	2	42*	40*
C=CCN(C(=O)CSC1=NC(=O)CN1C(C)=O)c1nc(C)c(-c2ccccc2)s1	20	41	-3	23	40*	13
CC(C)Cc1ccc(-c2cc3nc(NCCCn4ccnc4)ccn3n2)cc1	nt	nt	nt	29	-26	nt
COc1ccccc1N1CCN(C(=O)c2cc(C)on2)CC1	-7	-9	-2	-17	-3	nt
Cc1nn(-c2nc3ccccc3[nH]2)c(N)c1-c1ccccc1	19	nt	-7	11	49*	53*
O=[N+]([O-])c1ccc(NCCCO)c(S(=O)(=O)N2CCOCC2)c1	-10	1	-3	-10	5	nt
CCCOc1ccc(CN(CCC#N)C(=S)NC(=O)c2ccccc2)cc1	16	nt	-2	3	44*	59*
O=[N+]([O-])c1ccc(N/N=C/c2sc(N3CCOCC3)nc2-c2ccccc2)c(S(=O)(=O)Nc2ccccc2Cl)c1	nt	58*	nt	15	54*	60*
Cn1cnc([N+](=O)[O-])c1S(=O)(=O)c1cccc(Cl)c1	36	59*	-3	21	49*	65*
CN(N)c1ccc2c(C(F)(F)F)cc(C(F)(F)F)nc2n1	13	-1	-2	-3	-2	nt
COc1cc(OC)cc(C(=O)Nc2cccc3cccnc23)c1	-21	8	1	3	3	nt
C/C(=N\NC(=O)C(c1ccccc1)c1ccccc1)c1ccccn1	75*	105*	-14	28	86*	108*
COC(=O)c1ccc(CCc2cc(O)c(Br)cc2O)cc1	nt	nt	nt	1	55*	49*
CC(=O)c1ccc(OCC(=O)OCC(=O)c2ccc(S(=O)(=O)N3CCCCC3)cc2)cc1	nt	nt	nt	14	40*	27
Nc1nnc(SCC(=O)OCC(=O)c2ccccc2Br)s1	4	13	0	-4	49*	9
CCOC(=O)[C@]12CCCC=C1N(Cc1ccccc1)C(=O)[C@H](CC(=O)NCCc1ccccc1OC)C2	nt	nt	nt	-3	nt	nt
CCC(C)c1ccc(O)c(NC(=S)NC(=O)c2cccs2)c1 (stereo not given)	nt	nt	nt	23	59*	64*
Cc1c(C)c2c(OCC(=O)NCC3CCC(C(=O)O)CC3)cc3c(c2oc1=O)CCC(C)(C)O3 (stereo not given)	nt	nt	nt	-1	-9	nt
CC(=O)OC1CCC2(C)C(CCC3C4CC=C(C(C)=O)C4(C)OC(=O)CC32)C1 (stereo not given)	nt	nt	nt	52*	50*	46*
O=[N+]([O-])c1ccc(-c2cnc(SCc3ccccc3Cl)[nH]2)cc1	2	26	-6	28	-4	nt
N=C1SCC(=O)N1c1ncc(Cc2ccc(F)cc2)s1	4	nt	-5	-6	51*	68*
SMILES	APJ antagonist	CCR6 antag	APJ agonist	EBI2 antag	CXCR6 block	CXCR6 antag conf
Cc1ccc(NC(=S)NNC(=O)Nc2ccccc2)cc1	44*	nt	-6	9	53*	38
CCCS(=O)(=O)NC(=O)C1(C)CCN(C(=O)c2ccccc2OC(C)=O)C1 (stereo not given)	nt	nt	nt	-6	-2	nt
CCCNC(=O)c1nnsc1S(=O)(=O)c1ccc(Cl)cc1	23	74*	-3	12	65*	83*
C/C(=N\NC(=O)C1COc2ccccc2O1)c1ccccn1 (stereo not given)	58*	78*	-8	1	75*	68*
CCOC(=O)C1CCCN(C(=O)/C=C/c2cc(OC)c(OC)c(OC)c2)C1 (stereo not given)	2	-3	-5	5	-3	nt
C=CCN(c1ccccc1)S(=O)(=O)c1cccc(C(=O)Nc2ccc(N3CCOCC3)cc2)c1	21	5	-2	8	-6	nt
Cc1ccc2nc(-c3ccc(Cl)cc3)c(Cc3ccccn3)n2c1	nt	nt	nt	4	6	nt
CC(=O)Nc1cccc(OCC(O)Cn2c(C)nc3ccccc32)c1 (stereo not given)	16	17	3	-4	40*	23
Cc1ccc(NCC(=O)c2ccc(C)cc2)cc1	17	83*	-11	4	44*	58*
CC(=O)Nc1nc2ccccc2n1CCOc1ccccc1Cl	29	46	-5	2	41*	66*
CN(C)/C=C/c1oc2ccc(O)cc2c1[N+](=O)[O-]	49*	61*	-7	3	42*	66*
CC(NC(=O)CCC(=O)NCc1ccc(F)cc1)c1ccccc1 (stereo not given)	-9	18	-3	7	80*	-4
COc1ccc(/C=C(/C(=O)c2cccs2)N2C=CC=CC2=C(C#N)C#N)cc1	nt	84*	nt	23	62*	57*
COc1ccc(C(=O)N2CCN(c3ccc(C)cc3)CC2)cc1OC	-9	-9	0	17	2	nt
O=C(Nc1ccc(S(=O)(=O)Nc2ncccn2)cc1)C12CC3CC(CC(Cl)(C3)C1)C2	-5	-2	-1	2	0	nt
CS(=O)(=O)c1ncc(Cl)c(C(=O)Nc2ccc(N3CCOCC3)cc2)n1	22	44	0	2	25	nt
O=C(c1ccc2c(c1)OCO2)N1CCN(S(=O)(=O)c2ccccc2)CC1	-39	-2	-2	3	-15	nt
Cc1c(Cl)cccc1NC(=S)NC(=O)c1cncc(Br)c1	16	33	-3	6	42*	35
CC(C)CN1C(=O)C(=Nc2cccnc2)c2ccccc21	33	37	-10	9	43*	37
CC(C)CNC(=O)C1(C)CCCCCN1Cc1ccccc1-c1ccccc1 (stereo not given)	nt	nt	nt	10	37*	8
Cc1ccsc1CN(C)C(=O)CN1C(=O)NC(c2ccccc2)(c2ccccc2)C1=O	6	6	-4	1	9	nt
CCOC(=O)C1(Cc2ccc(OC)cc2)CCN(C(=O)CCc2cnccn2)CC1	7	-4	0	-6	-4	nt
CC(=NNC(=O)c1ccncc1)c1cccc(Br)c1	nt	2	nt	0	0	nt
O=C1NCCCC1C(=O)N/N=C/c1cc([N+](=O)[O-])ccc1O (stereo not given)	15	45	-4	2	17	nt
CC1=NN(/C(=N\c2nnc(C)s2)Nc2ccc(C(C)(C)C)cc2)[C@H](c2ccc(C)cc2)S1	25	27	-6	7	40*	19
COc1ccc([C@H]2CC(=O)C=C(c3cccc(Br)c3)C2)cc1OC	12	13	-5	36	-4	nt
